Experimental findings from ChEMBL document CHEMBL5325427 are described below.

Data set [1] concerns the target Replicase polyprotein 1ab (Severe acute respiratory syndrome coronavirus 2, UniProt P0DTD1). The data set can be described thus: Inhibition of recombinant SARS CoV-2 PL protease incubated for 2 hrs followed by substrate addition and measured after 1 hr by fluorescence based analysis.
In data set [2] the test system is SARS-CoV-2. The data set can be described thus: Antiviral activity against SARS-CoV-2 NRC-03-nhCoV infected in african green monkey Vero E6 cells assessed as inhibition of viral growth pre-infected cells with virus for 1 hr followed by compound addition for 1 hr and measured after 72 hrs by crystal violet staining based analysis. The data set is classed as functional, organism-based. To be noted: Severe acute respiratory syndrome coronavirus 2, NRC-03-nhCoV, Vero C1008.

The nature of data set [3]: Permeability of the compound across apical to basolateral side in human Caco-2 cells at pH 6.5 to 7.4. The data set is classed as ADME, cell-based. To be noted: Caco-2, pH 6.5, read-out: permeability. In short, it runs like this: (§1)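 Caco-2 cells (0.5 × 10^6/well) were grown 7 days on collagen-coated transwell filters. Compound was dosed at 50, 75 and 100 μM input in 1% DMSO/HBSS, apical pH 6.5 and basolateral pH 7.4. Samples were taken every 30 min for 2 h in duplicate and quantified by LC/MS/MS. Papp was calculated from receiver concentration, time, area and mid-point donor and receiver concentrations. Monolayer integrity required fluorescein Papp below 1.5 × 10−6 cm/s.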

Data set [4] is described as follows: Permeability of the compound across apical to basolateral side in human Caco-2 cells assessed as drug recovery at pH 6.5 to 7.4. The data set is classed as ADME, cell-based. To be noted: Caco-2, pH 6.5, read-out: Drug recovery. The procedure, abridged:
as §1

Data set [5] can be described thus: Stability in CD-1 mouse liver microsomes assessed as compound remaining at 1 uM measured after 60 mins in absence of NADPH by LC-MS-MS analysis. The data set is classed as ADME, Microsome. To be noted: read-out: Stability. The procedure, abridged:
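Compound was incubated in liver microsomes without NADPH. Percent remaining was measured after 60 min.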

Data set [6] deals with SARS-CoV-2. The data set can be described thus: Antiviral activity against SARS CoV-2 HCoV-19/Egypt/NRC-1/2020 infected in human Caco-2 cells assessed as reduction in spike RNA expression at 20 ug/ml pre-infected with virus for 1 hr followed by cell addition for 1 hr and measured after 6 to 12 hrs by RT-PCR analysis. To be noted: Severe acute respiratory syndrome coronavirus 2, dose 20.0 µg/ml, time 8-14 hrs. The data set is classed as functional, organism-based.

The test system of data set [7] is SARS-CoV-2. The experiment in a line: Antiviral activity against SARS CoV-2 infected in human Caco-2 cells assessed as reduction in INF-alpha expression at 20 ug/ml preincubated with cells for 24 hrs followed by viral infection and measured after 1 to 3 hrs by real-time PCR assay. The data set is classed as functional, organism-based. To be noted: Severe acute respiratory syndrome coronavirus 2, dose 20.0 µg/ml, time 25-28 hrs.

Data set [8] concerns SARS-CoV-2. The data set can be described thus: Antiviral activity against SARS CoV-2 infected in human Caco-2 cells assessed as reduction in IL-6 expression at 20 ug/ml preincubated with cells for 24 hrs followed by viral infection and measured after 3 to 12 hrs by real-time PCR assay. Format: functional, organism-based. To be noted: Severe acute respiratory syndrome coronavirus 2, dose 20.0 µg/ml, time lower 27.0 hrs, time upper […].

Data set [9] is described as follows: Toxicity in Balb/c mouse assessed as effect on body weight loss at 25 to 100 mg/kg, ip administered as single dose measured upto 15 days. The data set is classed as organism-based. To be noted: in vivo, 360 h, dose 25-100 mg/kg, time < 15 day.
The nature of data set [10]: Toxicity in Balb/c mouse assessed as change in histological variation in heart at 12.5 to 25 mg/kg by H and E staining based analysis. The data set is classed as organism-based. To be noted: in vivo, dose 12.5-25 mg/kg. In short, it runs like this:
(§2)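 After the 14-day daily intraperitoneal dosing (12.5 or 25 mg/kg, female Balb/c), liver, kidney, spleen, heart and lung were fixed 24 h in 10% neutral-buffered formalin and paraffin-embedded. Sections of 4 μm were stained with H&E. Lesions were scored nil 0, mild 1, moderate 2, severe 3.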

A short description of data set [11]: Toxicity in Balb/c mouse assessed as change in histological variation in lung at 12.5 to 25 mg/kg by H and E staining based analysis. The data set is classed as organism-based. To be noted: in vivo, dose 12.5-25 mg/kg. In short, it runs like this: as §2
Data set [12] is described as follows: Toxicity in Balb/c mouse assessed as histological changes in liver by measuring toxicity score at 12.5 mg/kg by H and E staining based analysis. Format: organism-based. To be noted: in vivo. In short, it runs like this:
as §2

Data set [13] in a line: Toxicity in Balb/c mouse assessed as histological changes in kidney by measuring toxicity score at 12.5 to 25 mg/kg by H and E staining based analysis. The data set is classed as organism-based. To be noted: in vivo, dose 12.5-25 mg/kg. In short, it runs like this:
as §2

The nature of data set [14]: Toxicity in Balb/c mouse assessed as histological changes in heart by measuring toxicity score at 12.5 to 25 mg/kg by H and E staining based analysis. The data set is classed as organism-based. To be noted: in vivo, dose 12.5-25 mg/kg. In short, it runs like this:
as §2

Data set [15] is described as follows: Toxicity in Balb/c mouse assessed as reduction in platelet population at 25 mg/kg. The data set is classed as organism-based. To be noted: in vivo.
A short description of data set [16]: Toxicity in Balb/c mouse assessed as effect on total protein at 12.5 to 25 mg/kg. Format: organism-based. To be noted: in vivo, dose 12.5-25 mg/kg. In short, it runs like this: (§3)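 Female Balb/c mice were randomised to vehicle (0.5% DMSO in PBS) or 12.5 or 25 mg/kg intraperitoneally daily for 14 days, then followed 12 days after treatment. Body weight, haematology and blood chemistry were compared with vehicle controls; n = 3–5.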

The nature of data set [17]: Toxicity in Balb/c mouse assessed as effect on glucose at 12.5 to 25 mg/kg. Format: organism-based. To be noted: in vivo, dose 12.5-25 mg/kg. In short, it runs like this: as §3
Data set [18] addresses Replicase polyprotein 1ab (Severe acute respiratory syndrome coronavirus 2) (UniProt P0DTD1). The experiment in a line: Inhibition of SARS-CoV-2 3CLpro at 10 ug/ml preincubated with enzyme for 30 mins followed by substrate addition and measured after 4 hrs by fluorescence based analysis. To be noted: dose 10.0 µg/ml, time 4.5 hrs. In short, it runs like this: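 Recombinant SARS-CoV-2 3CLpro (1.5 ng/μl) was pre-incubated with compound 30 min at RT. Fluorogenic substrate was added to a final 40 μM and incubated 4 h at RT. Fluorescence was read at Ex 360/Em 460 nm. Wells were run in triplicate and blank was subtracted.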

In brackets after ≈: the same amount, converted by molar mass. Activity calls are given as the source filed them. The calls are words filed in the database; no cut-off is given here.

Regarding `COc1ccc2[nH]c3c(c2c1)C[C@]1(OC)CC[C@H]2c4[nH]c5ccccc5c4CCN2[C@@H]1C3`, the figures for the IC50 (in data set [1]; with SARS-CoV-2 [2]) were 91.2 nM and 12.1 µg/mL (≈ 28.3 µM), respectively. Moreover, the Papp A→B in data set [3] turned out to be 5.9 ×10⁻⁶ cm/s. Besides, the recovery in data set [4] was 77%. In addition, the remaining at 1 h, 1 µM in data set [5] came to 108%. The outcome with SARS-CoV-2 [6], with SARS-CoV-2 [7] and in the data set on SARS-CoV-2 [8] was Active. In addition, the Activity entry in data set [9] was “Non-Toxic”; in data set [10] it was “Non-Toxic”; in [11] it was “Non-Toxic”; in data set [12], 0; in [13], 0; in data set [14], 0. For the same compound, the Activity entry in [15], in [16] and in data set [17] was “Non-Toxic” each time. Moreover, the inhibition result in data set [18] was “inactive”.
